Measurements from different studies.
Each line is one published result; the experiments were not run side by side.
Read-out: cell growth or viability

The IC50 of `CCOc1cc2ncc(C#N)c(Nc3ccc(OCc4ccccn4)c(Cl)c3)c2cc1NC(=O)/C=C/CN(C)C` is reported as 18.5 nM (NCI-N87; ATP luminescence).
For `CC(C)C[C@H](NC(=O)[C@@H]1Cc2c(F)c(F)c(c(F)c2F)Sc2ccc(cc2)CC(=O)N[C@@H](C(C)C)C(=O)N1)C(=O)[C@@]1(C)CO1`, the IC50 was 91 nM (D283 Med).
`O=C(NO)Nc1nc2c(Cl)cc(Cl)cc2c(=O)n1-c1ccc(Cl)cc1` has an IC50 of > 200000 nM (SW480; MTT; 48 h).
The IC50 of `COc1c(Cl)cccc1Nc1c(-c2ccncc2OC[C@@H]2COCCO2)[nH]c2c1C(=O)NCC2` is reported as 12.7 nM (NCI-N87; ATP luminescence).
`CN(C)C(=O)Nc1nc2ccc(Br)cc2c(=O)n1-c1ccccc1` has an IC50 of > 200000 nM (SW480; MTT; 48 h).
`COc1ccc(Nc2ncnc3c2ncn3Cc2ccc(C(=O)NO)cc2)cc1` has an IC50 of 2040 nM (MM1.S; MTT; 72 h).
For `Cc1nc(Nc2ncc(C(=O)Nc3c(C)cccc3Cl)s2)cc(N2CC[C@H](O)C2)n1`, the IC50 was > 10000 nM (Toledo; ATP luminescence; 72 h).
The IC50 of `O=P1(c2ccccc2)CCCCC1` is reported as > 100000 nM (SW480; MTT; 72 h).
For `Nc1ccccc1NC(=O)c1ccc(Cn2cnc3c(Nc4ccc(Cl)cc4)ncnc32)cc1`, the IC50 was 1130 nM (MM1.S; MTT; 72 h).
`NNc1nc2ccc(Br)cc2c(=O)n1-c1ccc(F)cc1` gave an IC50 of 14600 nM (SW480; MTT; 48 h).
The IC50 of `CC(=O)Nc1ccc(O)cc1` is reported as 28600 nM (THLE-2; MTT).
`COc1cccc2c1C(=O)c1c(O)c3c(c(O)c1C2=O)C[C@@](O)(C(=O)CO)C[C@@H]3O[C@H]1C[C@H](N)[C@H](O)[C@H](C)O1` has an IC50 of 90 nM (SW480; MTT; 48 h).
`NNc1nc2ccc(Br)cc2c(=O)n1-c1ccccc1` has an IC50 of 136000 nM (SW480; MTT; 48 h).
For `O=P1(C2CCCCC2)CCCCC1`, the IC50 was 5100 nM (SW480; MTT; 72 h).
`CCCN1CC(Oc2ccc([C@@H]3c4[nH]c5ccccc5c4C[C@@H](C)N3CC(C)(C)F)cc2)C1` gave an IC50 of 126 nM (CAMA-1).
`COc1cccc2c1C(=O)c1c(O)c3c(c(O)c1C2=O)C[C@@](O)(C(=O)CO)C[C@@H]3O[C@H]1C[C@H](N)[C@H](O)[C@H](C)O1` gave an IC50 of 166 nM (HGC-27; 96 h).
With `O=C(NO)Nc1nc2ccc(Br)cc2c(=O)n1-c1ccccc1` the IC50 was > 200000 nM (SW480; MTT; 48 h).
For `C=C1CC[C@@H]2[C@](C)(CO)[C@H](O)CC[C@@]2(C)[C@@H]1C/C=C1/C(=O)OC[C@H]1O`, the IC50 was 4480 nM (SW480; MTT; 48 h).
`Cc1cc2c(C(=O)O)cccc2n1-c1nc2c(c(NCc3ccccc3)n1)CCCN2` gave an IC50 of 900 nM (MM1.S; 72 h).
For `O=C(NO)c1ccc(Cn2cnc3c(Nc4ccc(F)c(Cl)c4)ncnc32)cc1`, the IC50 was 2690 nM (MM1.S; MTT; 72 h).
`NNc1nc2ccc(Br)cc2c(=O)n1-c1ccc(Cl)cc1` gave an IC50 of 10900 nM (SW480; MTT; 48 h).
`Nc1ccccc1NC(=O)c1ccc(Cn2cnc3c(Nc4ccc(Br)cc4F)ncnc32)cc1` gave an IC50 of 1470 nM (MM1.S; MTT; 72 h).
The IC50 of `Cc1ccc(NNc2nc3c(Cl)cc(Cl)cc3c(=O)n2-c2ccccc2)cc1` is reported as 132000 nM (SW480; MTT; 48 h).
